Here are results for seven compounds from publication PMC7529613 (International Journal for Parasitology: Drugs and Drug …, 2020).

One data set concerns T. gondii. The experiment in a line: T. gondii growth inhibitory assay. The format is cell-based, Toxoplasma gondii. As to conditions: for IC50: read-out: IC50 T. gondii (anti-Toxoplasma IC50); for selectivity ratio at 48 h: human, Selectivity index (SI) = Cytotoxicity IC50/Anti-parasitic IC50, HFF cytotoxicity IC50 / anti-Toxoplasma IC50. Summed up: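 YFP-expressing RH-strain tachyzoites (~3500/well) were added to confluent HFF in supplemented IMDM. Test compound in DMSO (20 μM single dose, or 0–8 μM / 0–40 μM series) was added immediately or 2 h post-infection. Atovaquone 0.48 μM was the positive control; DMSO the negative. After 48 h at 37 °C/5% CO2, parasite YFP fluorescence was quantified by microscopy. IC50 came from triplicate-mean dose–response curves. SI = HFF cytotoxicity IC50/anti-Toxoplasma IC50.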

Data set [1] in a line: Cytotoxicity assay. As to conditions: human, uninfected HFF cells. The data set is classed as cell-based. The gist of the method: (§1)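 Confluent host cells were used: HCT-8 in phenol-red-free supplemented RPMI 1640, HFF in phenol-red-free DMEM with 10% FBS. Test compound in DMSO was added at 0–700 μM, with matched DMSO controls, for 48 h at 37 °C/5% CO2. WST-1 was added for 1 h in the dark and absorbance read at 420 nm. Viability inhibition was taken relative to DMSO. IC50 came from dose–response curves of triplicate means.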

The next data set relates to C. parvum. The experiment in a line: C. parvum growth inhibitory assay. The format is cell-based, Cryptosporidium parvum. The gist of the method:
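Sporozoites were excysted (HBSS, 60 min at 37 °C, then 1.5% sodium taurocholate, 60 min) and […]. 4 × 10^4 were added per well to confluent HCT-8 cells in supplemented RPMI-1640. […] After 72 h at 37 °C/5% CO2: fixed, antibody-stained, microscopy fluorescence quantified. […] Triplicate, ≥3 repeats.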

The nature of data set [2]: Cytotoxicity assay. As to conditions: human, uninfected HCT-8 cells. The format is cell-based. Summed up: as §1
The test system of another data set is Cryptosporidium. As to conditions: read-out: anti-Cryptosporidium IC50; ref Li et al., 2019; cited from earlier work.
Setting [3] is: Toxoplasma gondii, HFF, 48 h, read-out: Inhibition of T. gondii growth.

`O=C(NC(=O)c1ccc(F)c(F)c1F)OC1C2CC3CC(C2)CC1C3` (stereo not drawn) [JS-2-35, Adamantan-2-yl (2,3,4-trifluorobenzoyl)carbamate]: the 50% inhibitory concentration (IC50) in the data set on T. gondii (Toxoplasma gondii, HFF, 48 h) was 10.5 µM. Also, in the data set on T. gondii (setting [3]), the inhibition at 20 µM was ~80%. In addition, the selectivity ratio at 48 h with T. gondii stood at 5.6. This compound also returned a concentration for half-maximal inhibition (IC50) at 48 h in “Cytotoxicity assay [1]” of 59.2 µM.
On the same counts, the results for `CC(C)=CCC/C(C)=C/CNC(=O)NC(=O)c1ccc(F)c(F)c1F` [JS-2-20, (E)-N-((3,7-Dimethylocta-2,6-dien-1-yl)carbamoyl)-2,3,4-trifluorobenzamide] are 10.9 µM, ~80%, 5.7 and 62.6 µM.
As to `O=C1C(O)=C([C@H]2CC[C@H](c3ccc(Cl)cc3)CC2)C(=O)c2ccccc21` [atovaquone, reference compound], the inhibition at 0.5 µM in the data set on T. gondii (setting [3]) is ~100%.
In the case of `CC(C)=CCC/C(C)=C\COC(=O)NC(=O)C12CC3CC(CC(C3)C1)C2` [GMG-1-09, (Z)-3,7-Dimethylocta-2,6-dien-1-yl (adamantane-1-carbonyl)carbamate], the “IC50 T. gondii (anti-Toxoplasma IC50)” value in the data set with T. gondii (YFP-expressing RH tachyzoites in HFF cells, 48 h of culture) was “not potent”. Further, the inhibition at 20 µM in the data set on C. parvum (Cryptosporidium parvum, HCT-8, read-out: Inhibition of C. parvum growth) is ~70%. For the same compound, the selectivity ratio at 72 h with C. parvum (human, Selectivity index (SI) = Cytotoxicity IC50/Anti-parasitic IC50, HCT-8 cytotoxicity IC50 / anti-Cryptosporidium IC50) was ~14. In the data set “Cytotoxicity assay [2]”, this compound showed a concentration for half-maximal inhibition (IC50) at 48 h of 450 µM.
Take `O=C(NC(=O)c1ccc(F)c(F)c1F)OC12CC3CC(CC(C3)C1)C2` [JS-2-49, Adamantan-1-yl (2,3,4-trifluorobenzoyl)carbamate]: the IC50 in the data set on T. gondii (Toxoplasma gondii, HFF, 48 h) was determined as 12.1 µM. Also, in the data set with T. gondii (setting [3]), the inhibition at 20 µM is ~90%. For the same compound, in the data set on T. gondii, the selectivity ratio at 48 h worked out at 5.4. The IC50 at 48 h in “Cytotoxicity assay [1]” amounted to 65.5 µM.
For `NC[C@@H]1O[C@H](O[C@H]2[C@@H](O)[C@H](O[C@@H]3[C@@H](O)[C@H](N)C[C@H](N)[C@H]3O[C@H]3O[C@H](CO)[C@@H](O)[C@H](O)[C@H]3N)O[C@@H]2CO)[C@H](N)[C@@H](O)[C@@H]1O` [paromomycin], the IC50 with Cryptosporidium was 450 µM.
As for `COc1ccccc1C(=O)NC(=O)NC(=O)c1ccccc1OC` [JS-1-09, N,N′-Carbonylbis(2-methoxybenzamide)], the “Inhibition of T. gondii growth” value with T. gondii (8 μM compound, 48 h) was “almost completely inhibited”. Moreover, the “Selectivity index (SI) = Cytotoxicity IC50/Anti-parasitic IC50” value in the data set on T. gondii (HFF cytotoxicity IC50 / anti-Toxoplasma IC50) is 52.9. The IC50 in the data set with T. gondii (Toxoplasma gondii, HFF, 48 h) turned out to be 1.21 µM. In addition, the inhibition at 20 µM with T. gondii (setting [3]) is ~100%. In the data set with T. gondii, the selectivity ratio at 48 h is ~53. Also, 64 µM corresponded to half-maximal inhibition in “Cytotoxicity assay [1]” (IC50 at 48 h).
